# Tests used:
# [1] = target: DNA gyrase subunit B (Escherichia coli, UniProt P0AES6); test: Inhibition of Escherichia coli GyrB (1 to 220 residues) expressed in Escherichia coli BL21(DE3)
# [2] = target: DNA topoisomerase 4 subunit B (Escherichia coli K-12, UniProt P20083); test: Inhibition of Escherichia coli ParE
# [3] = tested on: Pseudomonas aeruginosa; test: Antibacterial activity against Pseudomonas aeruginosa PAO1 after 24 hrs by broth microdilution method; assay type: functional; conditions: PAO1, 24 h
# Method in brief: (§1)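 Broth microdilution per CLSI. Bacterial suspension adjusted to 1×10^6 CFU/mL in cation-adjusted Mueller–Hinton broth and mixed 1:1 with 2-fold serial compound dilutions. Final DMSO 2.5% v/v. Plates incubated at 35 °C with shaking at 140 rpm for 24 h.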
# [4] = tested on: Pseudomonas aeruginosa; test: Antibacterial activity against Pseudomonas aeruginosa harboring MexABCDXY deletion mutant after 24 hrs by broth microdilution method; assay type: functional
# Method in brief: (§2)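 Broth microdilution per CLSI. Bacterial suspensions adjusted to 1×10^6 CFU/mL in cation-adjusted Mueller–Hinton broth, mixed 1:1 with 2-fold serial compound dilutions (final DMSO 2.5% v/v). Incubation 35 °C, 140 rpm, 24 h.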
# [5] = tested on: Escherichia coli; test: Antibacterial activity against Escherichia coli after 24 hrs by broth microdilution method; assay type: functional; method in brief: as §1
# [6] = tested on: Escherichia coli; test: Antibacterial activity against tolC deficient Escherichia coli after 24 hrs by broth microdilution method; assay type: functional
# Method in brief: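 Broth microdilution per CLSI guidelines. Inoculum adjusted to 1×10^6 CFU/mL in cation-adjusted Mueller–Hinton broth, added 1:1 to 2-fold serial compound dilutions; final DMSO 2.5% v/v. Plates incubated 35 °C, 140 rpm, 24 h.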
# [7] = Dissociation constant, pKa of compound by pH metric method; assay type: physicochemical
# Method in brief: (§3)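 Potentiometric (pH-metric) titration on an automated titrator, Gold Standard pH metric assay, run in triplicate.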
# [8] = Growth inhibition of human A549 cells; assay type: cell-based
# [9] = Dissociation constant, acidic pKa of compound by pH metric method; assay type: physicochemical; method in brief: as §3
# [10] = Dissociation constant, basic pKa of compound by pH metric method; assay type: physicochemical; method in brief: as §3
# [11] = tested on: Acinetobacter baumannii; test: Antibacterial activity against Acinetobacter baumannii ARC3495 after 24 hrs by broth microdilution method; assay type: functional; conditions: ARC3495, 24 h; method in brief: as §1
# [12] = tested on: Klebsiella pneumoniae; test: Antibacterial activity against Klebsiella pneumoniae ARC1865 after 24 hrs by broth microdilution method; assay type: functional; conditions: ARC1865, 24 h; method in brief: as §1
# [13] = tested on: Haemophilus influenzae; test: Antibacterial activity against Haemophilus influenzae ATCC 49247 after 24 hrs by broth microdilution method; assay type: functional; conditions: ATCC 49247, 24 h; method in brief: as §1
# [14] = tested on: Enterobacter cloacae; test: Antibacterial activity against Enterobacter cloacae ARC3528 after 24 hrs by broth microdilution method; assay type: functional; conditions: ARC3528, 24 h; method in brief: as §1
# [15] = tested on: Staphylococcus aureus; test: Antibacterial activity against Staphylococcus aureus ATCC 29213 after 24 hrs by broth microdilution method; assay type: functional; conditions: ATCC 29213, 24 h; method in brief: as §1
# [16] = tested on: Staphylococcus aureus; test: Antibacterial activity against Staphylococcus aureus ATCC 29213 after 24 hrs in presence of 2% human albumin by broth microdilution method; assay type: functional; conditions: ATCC 29213, 24 h
# [17] = tested on: Staphylococcus aureus; test: Antibacterial activity against methicillin-resistant Staphylococcus aureus FQ-R after 24 hrs by broth microdilution method; assay type: functional; method in brief: as §2
# [18] = tested on: Staphylococcus aureus; test: Antibacterial activity against methicillin-resistant Staphylococcus aureus USA100 after 24 hrs by broth microdilution method; assay type: functional; conditions: USA100, 24 h; method in brief: as §2
# [19] = tested on: Streptococcus pneumoniae; test: Antibacterial activity against Streptococcus pneumoniae ATCC 49619 after 24 hrs by broth microdilution method; assay type: functional; conditions: ATCC 49619, 24 h; method in brief: as §1
# [20] = tested on: Enterococcus faecalis; test: Antibacterial activity against Enterococcus faecalis ATCC 29212 after 24 hrs by broth microdilution method; assay type: functional; conditions: ATCC 29212, 24 h; method in brief: as §1
# [21] = tested on: Candida albicans; test: Antifungal activity against Candida albicans ATCC 90028 after 24 hrs by broth microdilution method; assay type: functional; conditions: ATCC 90028, 24 h
# [22] = tested on: Streptococcus pyogenes; test: Antibacterial activity against Streptococcus pyogenes ARC838 after 24 hrs by broth microdilution method; assay type: functional; conditions: ARC838, 24 h
# Method in brief: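 Broth microdilution per CLSI. Bacterial suspension adjusted to 1×10^6 CFU/mL in cation-adjusted Mueller–Hinton broth and mixed 1:1 with 2-fold serial compound dilutions. Plates incubated at 35 °C with shaking at 140 rpm for 24 h.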
# Chain of DNA topoisomerase 4 subunit B (P20083 whole entry): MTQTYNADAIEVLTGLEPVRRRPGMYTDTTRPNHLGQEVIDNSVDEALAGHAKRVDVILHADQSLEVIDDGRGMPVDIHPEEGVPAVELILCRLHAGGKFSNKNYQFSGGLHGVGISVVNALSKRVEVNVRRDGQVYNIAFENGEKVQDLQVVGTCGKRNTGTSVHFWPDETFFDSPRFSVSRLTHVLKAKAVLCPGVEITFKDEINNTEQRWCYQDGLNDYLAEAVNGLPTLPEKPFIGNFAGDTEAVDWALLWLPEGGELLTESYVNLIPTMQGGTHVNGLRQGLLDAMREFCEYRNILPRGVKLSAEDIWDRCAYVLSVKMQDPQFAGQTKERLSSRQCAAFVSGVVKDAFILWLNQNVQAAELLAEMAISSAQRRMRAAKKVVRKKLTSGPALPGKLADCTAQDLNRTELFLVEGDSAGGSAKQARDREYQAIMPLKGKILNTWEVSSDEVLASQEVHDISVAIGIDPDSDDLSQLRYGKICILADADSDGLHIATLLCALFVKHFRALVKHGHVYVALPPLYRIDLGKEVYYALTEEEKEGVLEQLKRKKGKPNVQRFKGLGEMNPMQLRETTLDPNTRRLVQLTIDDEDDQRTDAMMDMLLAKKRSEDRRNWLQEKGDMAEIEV
Compound,IC50 [1],IC50 [2],MIC [3],MIC [4],MIC [5],MIC [6],pKa [7],GI50 [8],pKa [9],pKa [10],other results
CCNC(=O)Nc1cc(-c2nc(C(F)(F)F)cs2)c(-c2cc3ncccc3nc2N2C3CC2CN(C)C3)cn1,5 nM,200 nM,> 60 µg/mL,1.1 µg/mL,17.2 µg/mL,2.21 µg/mL,7.6,> 50000 nM,,,
CCNC(=O)Nc1cc(-c2nc(C(F)(F)F)cs2)c(-c2cc(-c3n[nH]c(=O)o3)cnc2N2CCC(N)CC2)cn1,2 nM,23 nM,> 50 µg/mL,1.15 µg/mL,> 50 µg/mL,9.2 µg/mL,,,6.8,9.5,
CCNC(=O)Nc1cc(-c2nc(C(F)(F)F)cs2)c(-c2cc(C(=O)NS(C)(=O)=O)cnc2N2C3CCC2CN(C)C3)cn1,8 nM,9 nM,> 50 µg/mL,> 50 µg/mL,> 50 µg/mL,> 50 µg/mL,,,3.2,7.6,
CCNC(=O)Nc1cc(-c2nc(C(F)(F)F)cs2)c(-c2cnc3cccnc3c2)cn1,4 nM,2010 nM,> 25 µg/mL,> 25 µg/mL,> 25 µg/mL,0.44 µg/mL,,,,,
CC(C)(O/N=C(\C(=O)N[C@@H]1C(=O)N2C(C(=O)[O-])=C(C[n+]3ccccc3)CS[C@H]12)c1csc(N)n1)C(=O)O [CEFTAZIDIME],,,,,,,,,,,MIC [11]: > 32 µg/mL; MIC [12]: 0.25 µg/mL; MIC [13]: 0.25 µg/mL; MIC [14]: > 32 µg/mL; MIC [15]: 16 µg/mL; MIC [16]: 16 µg/mL; MIC [17]: > 32 µg/mL; MIC [18]: > 32 µg/mL; MIC [19]: 0.5 µg/mL; MIC [20]: > 32 µg/mL; MIC [21]: > 32 µg/mL
CCNC(=O)Nc1cc(-c2nc(C(F)(F)F)cs2)c(-c2cc(-c3nnn[nH]3)cnc2N2C3CCC2CN(C)C3)cn1,9 nM,4 nM,> 50 µg/mL,> 50 µg/mL,> 50 µg/mL,36 µg/mL,,,3.6,7.8,
CCNC(=O)Nc1cc(-c2nc(C(F)(F)F)cs2)c(-c2cc3ncccc3nc2N2CCN(C)CC2)cn1,3 nM,400 nM,> 100 µg/mL,1.08 µg/mL,16.8 µg/mL,1.08 µg/mL,7.4,> 50000 nM,,,
CCNC(=O)Nc1cc(-c2nc(C(F)(F)F)cs2)c(-c2cc3ncccc3nc2N2CC3CCC2CN3)cn1 (configuration not stated),8 nM,21 nM,> 60 µg/mL,0.55 µg/mL,8.87 µg/mL,1.1 µg/mL,9.2,,,,
CC(=O)NC[C@H]1CN(c2ccc(N3CCOCC3)c(F)c2)C(=O)O1 [LINEZOLID],,,,,,,,,,,MIC [11]: > 64 µg/mL; MIC [12]: > 64 µg/mL; MIC [13]: 4 µg/mL; MIC [14]: > 64 µg/mL; MIC [17]: 0.5 µg/mL; MIC [18]: 1 µg/mL; MIC [22]: 0.5 µg/mL; MIC [21]: > 64 µg/mL
CCNC(=O)Nc1cc(-c2nc(C(F)(F)F)cs2)c(-c2cc(C(=O)O)ccc2N2C3CCC2CN(C)C3)cn1,9 nM,10 nM,9 µg/mL,4.46 µg/mL,9 µg/mL,1.12 µg/mL,,> 25000 nM,4.4,8.2,
CCNC(=O)Nc1cc(-c2nc(C(F)(F)F)cs2)c(-c2cc(C(=O)O)cnc2N2C3CCC2CN(C)C3)cn1,6 nM,8 nM,9 µg/mL,4.48 µg/mL,9 µg/mL,1.12 µg/mL,,> 50000 nM,3.5,7.4,
CCNC(=O)Nc1cc(-c2nc(C(F)(F)F)cs2)c(-c2cc3ncccc3nc2N2CC3CCCC(C2)N3)cn1,14 nM,25 nM,> 60 µg/mL,0.55 µg/mL,9.09 µg/mL,0.28 µg/mL,9.2,> 50000 nM,,,
CCNC(=O)Nc1cc(-c2nc(C(F)(F)F)cs2)c(-c2cc(-c3n[nH]c(=O)o3)cnc2N2[C@@H]3CC[C@H]2C[C@@H](N)C3)cn1,4 nM,12 nM,> 50 µg/mL,0.6 µg/mL,> 50 µg/mL,4.8 µg/mL,,,6.8,9.5,
CCNC(=O)Nc1cc(-c2nc(C(F)(F)F)cs2)c(-c2cc3ncccc3nc2N2[C@@H]3CC[C@H]2C[C@@H](N)C3)cn1,3 nM,24 nM,35.5 µg/mL,0.56 µg/mL,4.54 µg/mL,0.56 µg/mL,9.2,> 40000 nM,,,
CCNC(=O)Nc1cc(-c2nc(C(F)(F)F)cs2)c(-c2cc3ncccc3nc2N2CCC(N)CC2)cn1,6 nM,49 nM,67.8 µg/mL,0.54 µg/mL,16.8 µg/mL,0.54 µg/mL,9.3,> 50000 nM,,,

# Reference: ChEMBL document CHEMBL4270612, “Discovery of dual GyrB/ParE inhibitors active against Gram-negative bacteria” (Eur J Med Chem, 2018)
